Data on eight compounds can be found in ChEMBL document CHEMBL1149786, “Synthesis and antihypertensive effects of new methylthiomorpholinphenol derivatives” (2008).

Activity calls are given as the source filed them. The calls are words filed in the database; no cut-off is given here.

The subject of test [1] is Rattus norvegicus. The test can be described thus: Hypotensive effect in anesthetized Wistar rat arterial pressure model at 1.0 mg/kg administered through femoral vein. The class given is functional, organism-based. The note with it: Artery. On the set-up: dose 1 mg/kg. An outline of the steps: (§1)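 Male Wistar rats (280–320 g) under sodium pentobarbital (45 mg/kg, ip), tracheotomised. Right carotid cannulated (PE50) to a pressure transducer recording systolic, diastolic and mean arterial pressure and heart rate. Cumulative iv doses via femoral vein every 5 min: test series 0.0001–10 mg/kg, reference drugs 0.0001–1.0 mg/kg, n = 5. Change measured from pre-dose basal; ED50 taken from a fitted dose–effect model.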

The subject of test [2] is Rattus norvegicus. The test can be described thus: Hypotensive effect in anesthetized Wistar rat arterial pressure model assessed as decrease in heart rate at 0.01 mg/kg administered through femoral vein. Format: functional, organism-based. Set-up: dose 0.01 mg/kg. Put shortly: as §1
For test [3], the system named is Rattus norvegicus. The test can be described thus: Hypotensive effect in anesthetized Wistar rat arterial pressure model assessed as decrease in heart rate at 0.0001 mg/kg administered through femoral vein. Format: functional, organism-based. On the set-up: dose 0.0001 mg/kg. Put shortly: as §1
The subject of test [4] is Rattus norvegicus. Briefly: Antihypertensive effect in anesthetized Wistar rat. The class given is functional. Put shortly: as §1
For test [5], the system named is Rattus norvegicus. Briefly: Hypotensive effect in anesthetized Wistar rat arterial pressure model at 3.1 mg/kg administered through femoral vein. Format: functional, organism-based. On the set-up: dose 3.1 mg/kg. Conditions: Artery. Put shortly:
as §1

Test [6] deals with Rattus norvegicus. The test can be described thus: Antihypertensive effect in spontaneous hypertensive Wistar rat model assessed as maximum decrease in systolic arterial pressure at 1.0 mg/kg, po after 100 mins. Format: functional, Artery. Put shortly:
(§2)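 Conscious spontaneously hypertensive rats given a single oral dose of 1.0 mg/kg. Systolic and diastolic pressure and heart rate followed over 2.0 h. The largest fall from baseline and the time at which it occurred were recorded for each variable.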

Test [7] concerns Rattus norvegicus. Briefly: Antihypertensive effect in spontaneous hypertensive Wistar rat model assessed as maximum decrease in diastolic arterial pressure at 1.0 mg/kg, po after 100 mins. Format: functional, Artery. An outline of the steps:
as §2

Test [8] relates to Rattus norvegicus. The test can be described thus: Antihypertensive effect in spontaneous hypertensive Wistar rat model assessed as maximum decrease in heart rate per min at 1.0 mg/kg, po after 110 mins. The class given is functional. Put shortly: as §2
Test [9] relates to Rattus norvegicus. The test can be described thus: Hypotensive effect in anesthetized Wistar rat arterial pressure model at 10.0 mg/kg administered through femoral vein. The note with it: Artery. Format: functional, organism-based. Set-up: dose 10 mg/kg. An outline of the steps: as §1
Test [10] concerns Rattus norvegicus. The test can be described thus: Hypotensive effect in anesthetized Wistar rat arterial pressure model assessed as decrease in heart rate at 0.001 mg/kg administered through femoral vein. Format: functional, organism-based. On the set-up: dose 0.001 mg/kg. Put shortly: as §1
The subject of test [11] is Rattus norvegicus. Briefly: Hypotensive effect in anesthetized Wistar rat arterial pressure model assessed as decrease in heart rate at 10.0 mg/kg administered through femoral vein. The class given is functional, organism-based. Set-up: dose 10 mg/kg. Put shortly: as §1
In test [12] the test system is Rattus norvegicus. The test can be described thus: Hypotensive effect in anesthetized Wistar rat arterial pressure model assessed as decrease in heart rate at 1.0 mg/kg administered through femoral vein. The class given is functional, organism-based. On the set-up: dose 1 mg/kg. Put shortly:
as §1

Test [13] relates to Rattus norvegicus. The test can be described thus: Antihypertensive effect in spontaneous hypertensive Wistar rat model assessed as maximum decrease in systolic arterial pressure at 1.0 mg/kg, po after 60 mins. The class given is functional, Artery. An outline of the steps: as §2
In test [14] the test system is Rattus norvegicus. Briefly: Hypotensive effect in anesthetized Wistar rat arterial pressure model assessed as decrease in heart rate at 0.1 mg/kg administered through femoral vein. The class given is functional, organism-based. Set-up: dose 0.1 mg/kg. An outline of the steps:
as §1

The subject of test [15] is Rattus norvegicus. The test can be described thus: Antihypertensive effect in spontaneous hypertensive Wistar rat model assessed as maximum decrease in diastolic arterial pressure at 1.0 mg/kg, po after 60 mins. Format: functional, Artery. An outline of the steps: as §2
The subject of test [16] is Rattus norvegicus. The test can be described thus: Antihypertensive effect in spontaneous hypertensive Wistar rat model assessed as maximum decrease in heart rate per min at 1.0 mg/kg, po after 120 mins. Format: functional. An outline of the steps: as §2
Test [17] concerns Rattus norvegicus. Briefly: Hypotensive effect in anesthetized Wistar rat arterial pressure model assessed as decrease in heart rate at 3.1 mg/kg administered through femoral vein. The class given is functional, organism-based. Set-up: dose 3.1 mg/kg. An outline of the steps:
as §1

Test [18] has as its system Rattus norvegicus. The test can be described thus: Hypotensive effect in anesthetized Wistar rat arterial pressure model at 0.0001 mg/kg administered through femoral vein. Format: functional, organism-based. On the set-up: dose 0.0001 mg/kg. Conditions: Artery. An outline of the steps:
as §1

Test [19] relates to Rattus norvegicus. The test can be described thus: Antihypertensive effect in anesthetized Wistar rat assessed as change diastolic arterial pressure at 10.0 mg/kg administered through femoral vein. The class given is functional, Artery. Put shortly:
as §1

The subject of test [20] is Rattus norvegicus. Briefly: Antihypertensive effect in spontaneous hypertensive Wistar rat model assessed as maximum decrease in heart rate per min at 1.0 mg/kg, po after 80 mins. The class given is functional. Put shortly:
as §2

The subject of test [21] is Rattus norvegicus. Briefly: Antihypertensive effect in anesthetized Wistar rat assessed as change systolic arterial pressure at 10.0 mg/kg administered through femoral vein. Format: functional, Artery. An outline of the steps: as §1
Test [22] has as its system Rattus norvegicus. The test can be described thus: Antihypertensive effect in spontaneous hypertensive Wistar rat model assessed as maximum decrease in systolic arterial pressure at 1.0 mg/kg, po after 80 mins. The class given is functional, Artery. Put shortly:
as §2

Test [23] has as its system Rattus norvegicus. The test can be described thus: Antihypertensive effect in spontaneous hypertensive Wistar rat model assessed as maximum decrease in diastolic arterial pressure at 1.0 mg/kg, po after 80 mins. Format: functional, Artery. Put shortly: as §2
Test [24] concerns Rattus norvegicus. The test can be described thus: Antihypertensive effect in anesthetized Wistar rat assessed as change mean arterial pressure at 10.0 mg/kg administered through femoral vein. Format: functional, Artery. An outline of the steps:
as §1

For test [25], the system named is Rattus norvegicus. The test can be described thus: Antihypertensive effect in spontaneous hypertensive Wistar rat model assessed as maximum decrease in heart rate per min at 1.0 mg/kg, po after 100 mins. Format: functional. Put shortly:
as §2

Test [26] deals with Rattus norvegicus. The test can be described thus: Hypotensive effect in anesthetized Wistar rat arterial pressure model at 0.001 mg/kg administered through femoral vein. Format: functional, organism-based. Conditions: Artery. On the set-up: dose 0.001 mg/kg. Put shortly:
as §1

The subject of test [27] is Rattus norvegicus. The test can be described thus: Hypotensive effect in anesthetized Wistar rat arterial pressure model at 0.1 mg/kg administered through femoral vein. Conditions: Artery. Set-up: dose 0.1 mg/kg. Format: functional, organism-based. An outline of the steps: as §1
The test system of test [28] is Rattus norvegicus. Briefly: Antihypertensive effect in spontaneous hypertensive Wistar rat model assessed as maximum decrease in systolic arterial pressure at 1.0 mg/kg, po after 50 mins. Format: functional, Artery. Put shortly:
as §2

The test system of test [29] is Rattus norvegicus. Briefly: Antihypertensive effect in anesthetized Wistar rat assessed as reduction of diastolic arterial pressure at 1 mg/kg administered through femoral vein. Format: functional, organism-based. Set-up: dose 1 mg/kg. Conditions: Artery. Put shortly: as §1
The subject of test [30] is Rattus norvegicus. Briefly: Antihypertensive effect in spontaneous hypertensive Wistar rat model assessed as maximum decrease in heart rate per min at 1.0 mg/kg, po after 70 mins. Format: functional. An outline of the steps:
as §2

Test [31] concerns Rattus norvegicus. Briefly: Antihypertensive effect in anesthetized Wistar rat assessed as reduction of systolic arterial pressure at 1 mg/kg administered through femoral vein. The class given is functional, organism-based. Set-up: dose 1 mg/kg. The note with it: Artery. Put shortly:
as §1

Test [32] deals with Rattus norvegicus. The test can be described thus: Antihypertensive effect in anesthetized Wistar rat assessed as reduction of mean arterial pressure at 1 mg/kg administered through femoral vein. Format: functional, organism-based. Set-up: dose 1 mg/kg. The note with it: Artery. An outline of the steps:
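Male Wistar rats (280–320 g) anesthetized with sodium pentobarbital (45 mg/kg ip), tracheotomized; right carotid artery cannulated to a pressure transducer recording systolic, diastolic and mean arterial pressure and heart rate. Compounds given IV via femoral vein as cumulative dose–effect curve (0.0001–10 mg/kg), doses every five minutes; n = 5.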

Test [33] deals with Rattus norvegicus. The test can be described thus: Antihypertensive effect in spontaneous hypertensive Wistar rat model assessed as maximum decrease in systolic arterial pressure at 1.0 mg/kg, po after 90 mins. Format: functional, Artery. An outline of the steps:
as §2

Test [34] has as its system Rattus norvegicus. Briefly: Antihypertensive effect in spontaneous hypertensive Wistar rat model assessed as maximum decrease in diastolic arterial pressure at 1.0 mg/kg, po after 90 mins. Format: functional, Artery. Put shortly:
as §2

Test [35] concerns Rattus norvegicus. Briefly: Hypotensive effect in anesthetized Wistar rat arterial pressure model at 0.01 mg/kg administered through femoral vein. The class given is functional, organism-based. Set-up: dose 0.01 mg/kg. The note with it: Artery. An outline of the steps:
as §1

Turning to `Oc1ccc(Cl)cc1CN1CCSCC1`, the outcome in the test with Rattus norvegicus [1], with Rattus norvegicus [2], with Rattus norvegicus [3], with Rattus norvegicus [5], in the test on Rattus norvegicus [9] and in the test on Rattus norvegicus [10] was Active. Moreover, the ED50 with Rattus norvegicus [4] amounted to 2.21 mg/kg. Further, the Activity in the test with Rattus norvegicus [6] amounted to 73.9 mmHg; in the test on Rattus norvegicus [7], 46.7 mmHg; with Rattus norvegicus [8], 72.2.
As to `CC(C)(c1ccc(O)c(CN2CCSCC2)c1)c1ccc(O)c(CN2CCSCC2)c1`, the outcome in the test on Rattus norvegicus [1], with Rattus norvegicus [2], in the test with Rattus norvegicus [11], with Rattus norvegicus [12], with Rattus norvegicus [14] and in the test with Rattus norvegicus [5] was Active. Also, the result in the test on Rattus norvegicus [17], in the test on Rattus norvegicus [9] and with Rattus norvegicus [18] was Active. The same compound showed an ED50 with Rattus norvegicus [4] of 1.41 mg/kg. Moreover, the Activity is 28.1 mmHg in the test with Rattus norvegicus [13], 12.6 mmHg in the test on Rattus norvegicus [15] and 106.566 in the test on Rattus norvegicus [16].
Take `Oc1cc(O)c(CN2CCSCC2)cc1CN1CCSCC1`: the result in the test on Rattus norvegicus [2], with Rattus norvegicus [11], in the test on Rattus norvegicus [12], with Rattus norvegicus [14] and with Rattus norvegicus [17] was Active. The same compound returned a 50% effective dose (ED50) with Rattus norvegicus [4] of 0.363 mg/kg. In addition, the Activity was 45.6 mmHg in the test with Rattus norvegicus [13], 29.2 mmHg in the test with Rattus norvegicus [15] and 92.5 in the test with Rattus norvegicus [16].
For the compound `CCCCc1nc(Cl)c(CO)n1Cc1ccc(-c2ccccc2-c2nnn[nH]2)cc1` [LOSARTAN], the Activity worked out at 45.64 mmHg in the test on Rattus norvegicus [19]; 38.37 in the test with Rattus norvegicus [20]; 43.62 mmHg in the test with Rattus norvegicus [21]; 82.3 mmHg in the test with Rattus norvegicus [22]; 66.3 mmHg with Rattus norvegicus [23]; 41.31 mmHg in the test on Rattus norvegicus [24]. The compound further displayed an ED50 with Rattus norvegicus [4] of 0.0282 mg/kg.
Turning to `CC(C)(C)c1ccc(O)c(CN2CCSCC2)c1`, the result in the test on Rattus norvegicus [1], in the test with Rattus norvegicus [2], with Rattus norvegicus [11], in the test on Rattus norvegicus [12], in the test with Rattus norvegicus [14] and with Rattus norvegicus [5] was Active. Besides, the result in the test on Rattus norvegicus [26], in the test on Rattus norvegicus [9] and with Rattus norvegicus [27] was Active. Also, the ED50 in the test with Rattus norvegicus [4] was 1.04 mg/kg. In addition, the values for the Activity in the test on Rattus norvegicus [15], in the test with Rattus norvegicus [6] and in the test with Rattus norvegicus [25] were 31.8 mmHg, 71.5 mmHg and 148 beats/min, respectively.
Turning to `C[C@H](CS)C(=O)N1CCC[C@H]1C(=O)O` [CAPTOPRIL], the 50% effect level in the test with Rattus norvegicus [4] (ED50) was put at a dose of 0.00062 mg/kg. Further, the figures for the Activity with Rattus norvegicus [28], in the test on Rattus norvegicus [7] and in the test with Rattus norvegicus [30] were 42 mmHg, 36.5 mmHg and 52.04, respectively. Also, the result with Rattus norvegicus [29] and with Rattus norvegicus [31] was Active.
Take `O=C(N[C@H]1CCS[C@H]2CCC[C@@H](C(=O)O)N2C1=O)[C@@H](S)Cc1ccccc1` [OMAPATRILAT]: the ED50 in the test on Rattus norvegicus [4] is 0.0058 mg/kg.
Take `CC(C)(C)c1cc(CN2CCSCC2)c(O)c(CN2CCSCC2)c1`: the result in the test with Rattus norvegicus [1], in the test on Rattus norvegicus [11], with Rattus norvegicus [12], with Rattus norvegicus [32], in the test on Rattus norvegicus [5] and in the test on Rattus norvegicus [26] was Active. Further, the outcome with Rattus norvegicus [35], in the test on Rattus norvegicus [17], in the test on Rattus norvegicus [9], in the test with Rattus norvegicus [27] and in the test with Rattus norvegicus [18] was Active. In the test on Rattus norvegicus [4], the ED50 came out at 0.411 mg/kg. Further, the Activity came to 160 beats/min in the test on Rattus norvegicus [25], 95.8 mmHg in the test with Rattus norvegicus [33] and 48.2 mmHg in the test on Rattus norvegicus [34].
